Test results: ChEMBL document CHEMBL4002546, “Evaluation of 7-arylaminopyrazolo[1,5-a]pyrimidines as anti-Plasmodium falciparum, antimalarial, and Pf-dihydroorotate dehydrogenase inhibitors” (Eur J Med Chem, 2017)

Experiments:
[1] = system: Plasmodium falciparum; experiment: Antiplasmodial activity against chloroquine-resistant Plasmodium falciparum W2 infected in human A+ erythrocytes assessed as inhibition of [3H]-hypoxanthine incorporation after 42 hrs by beta counting method; format: functional, cell-based
Procedure, shortened: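 W2 parasites cultured at 37 °C in A+ human erythrocytes in RPMI 1640 with 10% A+ human serum, under low O2 (3% O2, 5% CO2). Compound dilutions were tested at 1% parasitemia and 1% haematocrit. [3H]-hypoxanthine uptake was read by beta counting after 42 h. IC50 was derived by curve fitting relative to drug-free controls.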

[2] = Inhibition of N-terminally truncated Plasmodium falciparum SUMO-tagged DHODH (159 to 569 residues) expressed in Escherichia coli BL21(DE3) using L-dihydroorotate as substrate by DCIP-based colorimetric assay
Procedure, shortened: (§1)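 Recombinant PfDHODH expressed in E. coli BL21(DE3) from a SUMO-His construct, IPTG-induced. Purified by Ni-NTA, then ULP1 tag cleavage, then size exclusion. Activity measured as continuous DCIP reduction at 600 nm over 60 s at 25 °C. Reaction: 50 mM Tris pH 8.15, 150 mM KCl, 0.1% Triton X-100, 1 mM L-dihydroorotate, 100 µM CoQ₀, 60 µM DCIP, 50 nM enzyme. Four replicates per concentration; activity relative to no-inhibitor control. IC50 from nonlinear fit.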

[3] = system: Plasmodium berghei; experiment: (§2) Antimalarial activity against Plasmodium berghei NK65 infected in mouse assessed as reduction in parasitemia at 5 mg/kg, po administered daily for 3 consecutive days starting 24 hrs post inoculum challenge containing parasitized red blood cells measured on day 5 by giemsa staining based microscopic method; format: functional
Procedure, shortened: (§3)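 P. berghei NK65 maintained by weekly blood passage. Mice inoculated i.p. with 1 × 10⁶ infected erythrocytes, randomized after ~24 h into groups of five. Oral dosing at 5 mg/kg once daily for 3 days, freshly diluted in 3% DMSO in RPMI; vehicle and amodiaquine controls. Parasitemia read on Giemsa-stained, methanol-fixed tail-blood thin smears. Inhibition is relative to untreated mice, taken as 100% growth.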

[4] = system: Plasmodium falciparum; experiment: Antiplasmodial activity against chloroquine-resistant Plasmodium falciparum W2 infected in human A+ erythrocytes after 48 hrs by SYBR Green based fluorescence assay; format: functional, cell-based; details: W2, 48 h
Procedure, shortened: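 W2 parasites kept at 37 °C in A+ human red cells in RPMI 1640 with 10% A+ human serum, under 3% O2/5% CO2/91% N2. Serial dilutions were run at 0.5% parasitemia and 2% haematocrit for 48 h at 37 °C. Cells were lysed in Tris/EDTA/saponin/Triton buffer with SYBR Safe for 30 min in the dark, then read at ex 485/em 535 nm. IC50 was curve-fitted against drug-free controls.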

[5] = system: Plasmodium berghei; experiment: as §2, with “day 7” for “day 5”; format: functional; procedure, shortened: as §3
[6] = system: Plasmodium berghei; experiment: as §2, with “day 9” for “day 5”; format: functional; procedure, shortened: as §3
[7] = system: Plasmodium berghei; experiment: as §2, with “day 11” for “day 5”; format: functional; procedure, shortened: as §3
[8] = system: Plasmodium falciparum; experiment: Inhibition of N-terminally truncated Plasmodium falciparum SUMO-tagged DHODH (159 to 569 residues) expressed in Escherichia coli BL21(DE3) assessed as residual activity at 50 uM using L-dihydroorotate as substrate by DCIP-based colorimetric assay relative to control; procedure, shortened: as §1
[9] = system: Plasmodium falciparum; experiment: Antiplasmodial activity against chloroquine-resistant Plasmodium falciparum W2 infected in human A+ erythrocytes by HRP2 detection based ELISA; format: functional, cell-based
Procedure, shortened: (§4)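 W2 blood-stage culture in A+ human erythrocytes in RPMI 1640 with 10% A+ human serum at 37 °C, under 3% O2/5% CO2. Growth was read with monoclonal antibodies against histidine- and alanine-rich protein II (HRPII). IC50 was estimated by curve fitting against drug-free controls.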

[10] = Cytotoxicity against African green monkey BGM cells assessed as lethality after 24 hrs by neutral red dye based assay; format: cell-based; details: chlorocebus aethiops, read-out: MLD50
Procedure, shortened: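 BGM monkey kidney cells grown in RPMI 1640 with 10% heat-inactivated foetal serum and gentamicin. Cells were seeded at 1 × 10⁵ cells/mL and left 18 h to adhere. Compounds were added across a 1000–1 dilution range for 24 h at 37 °C in 5% CO2. Cells took up neutral red for 2 h, were fixed with formaldehyde/CaCl2 and extracted with alcohol-acetic acid, then read at A540. Viability is % of untreated cells; MLD50 was calculated from this.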

[11] = biological target: Dihydroorotate dehydrogenase (quinone), mitochondrial (Homo sapiens) (UniProt Q02127); experiment: Inhibition of recombinant human DHODH assessed as residual activity at 50 uM using L-dihydroorotate as substrate by DCIP-based colorimetric assay relative to control
Sequence of Dihydroorotate dehydrogenase (quinone), mitochondrial (Homo sapiens) (Q02127 whole entry): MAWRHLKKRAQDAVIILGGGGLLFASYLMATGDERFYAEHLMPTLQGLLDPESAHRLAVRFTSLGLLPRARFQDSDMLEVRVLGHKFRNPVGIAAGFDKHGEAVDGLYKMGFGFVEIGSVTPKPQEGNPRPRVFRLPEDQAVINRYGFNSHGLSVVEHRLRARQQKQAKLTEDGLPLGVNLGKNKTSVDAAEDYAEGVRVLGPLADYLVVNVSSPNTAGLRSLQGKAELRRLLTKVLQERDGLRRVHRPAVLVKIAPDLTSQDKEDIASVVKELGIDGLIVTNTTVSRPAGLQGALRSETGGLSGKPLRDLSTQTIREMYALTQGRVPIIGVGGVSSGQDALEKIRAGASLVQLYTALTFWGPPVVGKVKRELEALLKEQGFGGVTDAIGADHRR
Procedure, shortened: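 Recombinant human DHODH at 20 nM final, in 50 mM Tris pH 8.15 with 150 mM KCl and 0.1% Triton X-100. Substrate was 1 mM L-dihydroorotate, with CoQ0 as acceptor and DCIP as dye. DCIP reduction was followed at 610 nm for 60 s at 25 °C, against a no-enzyme reference. Four replicates per concentration; activity is % of the uninhibited control.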

[12] = Selectivity index, ratio of MLD50 for african green monkey BGM cells to IC50 for chloroquine-resistant Plasmodium falciparum W2 infected in human A+ erythrocytes by [3H]-hypoxanthine incorporation assay; format: toxicity, cell-based; details: read-out: Selectivity Index
[13] = Selectivity index, ratio of MLD50 for african green monkey BGM cells to IC50 for chloroquine-resistant Plasmodium falciparum W2 infected in human A+ erythrocytes by HRP2 ELISA assay; format: toxicity, cell-based; details: read-out: Selectivity Index
[14] = system: Plasmodium falciparum; experiment: Antiplasmodial activity against chloroquine-resistant/mefloquine-sensitive Plasmodium falciparum W2 infected in human A+ erythrocytes assessed as inhibition of parasite growth by HRP2 detection based assay; format: functional, cell-based; procedure, shortened: as §4
[15] = Selectivity index, ratio of MLD50 for african green monkey BGM cells to IC50 for chloroquine-resistant Plasmodium falciparum W2 infected in human A+ erythrocytes by SYBR Green based fluorescence assay; format: toxicity, cell-based
[16] = Solubility of the compound at >100 uM; format: physicochemical

Structure (SMILES) | IC50 [1] | IC50 [2] | inhibition in vivo at 5 mg/kg [3] | IC50 [4] | inhibition in vivo at 5 mg/kg [5] | inhibition in vivo at 5 mg/kg [6] | inhibition in vivo at 5 mg/kg [7] | Activity [8] | IC50 [9] | CC50 at 24 h [10] | Activity [11] | selectivity ratio [12] | selectivity ratio [13] | IC50 [14] | selectivity ratio [15] | solubility [16]
CCN(CC)Cc1cc(Nc2ccnc3cc(Cl)ccc23)ccc1O [AMODIAQUINE] | 0.006 µM | > 400 µM | 100% | 0.006 µM | 100% | 100% | 100% | 79% | – | – | – | – | – | – | – | –
Cc1cc(Nc2ccccc2C(F)(F)F)n2nc(C(F)(F)F)cc2n1 | 50 µM | – | – | – | – | – | – | 48% | 44.4 µM | 228 µM | 93% | 4.6 | 5.1 | – | – | –
Cc1cc(Nc2ccc(Cl)cc2)n2nc(C(F)(F)F)cc2n1 | 50.3 µM | 23 µM | – | – | – | – | – | 52% | 67.5 µM | 67.5 µM | 121% | 1.3 | 1 | – | – | –
Cc1cc(Nc2ccc(C(F)(F)F)cc2)n2nc(C(F)(F)F)cc2n1 | 47.2 µM | > 100 µM | – | – | – | – | – | 33% | 30.6 µM | 108 µM | 95% | 2.3 | 3.5 | – | – | –
CCN(CC)CCCC(C)Nc1cc(C)nc2nc(C(F)(F)F)nn12 (configuration not stated) | – | – | – | – | – | – | – | – | – | – | – | – | – | 39 µM | – | –
Cc1cc(Nc2ccc3ccccc3c2)n2nc(C)cc2n1 | 5.1 µM | 4 µM | 50% | 5.1 µM | 40% | 53% | 65% | 41% | – | 406 µM | 71.9% | 79.6 | – | – | 79.6 | Insoluble
Cc1cc(Nc2ccccc2C(F)(F)F)n2nc(C)cc2n1 | 42.5 µM | – | – | – | – | – | – | 94% | 49 µM | 105 µM | 96% | 2.5 | 2.1 | – | – | –
Cc1cc2nc(C(F)(F)F)cc(Nc3ccccc3)n2n1 | 17.1 µM | – | – | 17.1 µM | – | – | – | 77% | – | 261 µM | 122% | 15.2 | – | – | 15.2 | Insoluble
COc1cc(Nc2cc(C(F)(F)F)nc3cc(C)nn23)cc(OC)c1 | 8.6 µM | – | – | 8.6 µM | – | – | – | 77% | – | > 2840 µM | 104% | > 330 | – | – | > 330 | Insoluble
COc1cc(Nc2cc(C)nc3cc(C)nn23)cc(OC)c1 | 26.8 µM | > 400 µM | – | – | – | – | – | 42% | 21.5 µM | 188 µM | 80% | 7 | 8.7 | – | – | –
Cc1cc2nc(C(F)(F)F)cc(Nc3ccc4ccccc4c3)n2n1 | 10 µM | 0.16 µM | 25% | 10 µM | 1% | 4% | 29% | 60% | – | 2340 µM | 101% | 234 | – | – | 234 | Insoluble
Cc1cc(Nc2ccccc2)n2nc(C)cc2n1 | 67.2 µM | – | – | – | – | – | – | 66% | 92.4 µM | 315 µM | 104% | 4.7 | 3.4 | – | – | –
Cc1cc(Nc2ccc3ccccc3c2)n2nc(C(F)(F)F)cc2n1 | 1.2 µM | 6 µM | 50% | 1.2 µM | 61% | 47% | 59% | 67.5% | – | 561 µM | 56.8% | 468 | – | – | 468 | Insoluble
Cc1cc(Nc2ccc(C(F)(F)F)cc2)n2nc(C)cc2n1 | 15.7 µM | 24 µM | – | – | – | – | – | 34.3% | 8.5 µM | 85 µM | 88% | 5.4 | 10 | – | – | –
Cc1cc(Nc2ccc(Cl)cc2)n2nc(C)cc2n1 | 25.7 µM | – | – | – | – | – | – | 74% | 23.5 µM | 566 µM | 95% | 22 | 24.1 | – | – | –
Cc1cc(Nc2ccc3ccccc3c2)n2nc(C(F)(F)F)nc2n1 | – | 0.7 µM | – | – | – | – | – | 37% | – | 425 µM | – | 18.5 | 18.5 | – | – | –
COc1cc(Nc2cc(C)nc3cc(C(F)(F)F)nn23)cc(OC)c1 | > 142 µM | > 400 µM | – | – | – | – | – | 57% | > 142 µM | 256 µM | 95% | – | – | – | – | –
Cc1cc(Nc2ccccc2)n2nc(C(F)(F)F)cc2n1 | > 171 µM | – | – | – | – | – | – | 88% | > 171 µM | 856 µM | 113% | – | – | – | – | –
COc1ccc(Nc2cc(C)nc3nc(C(F)(F)F)nn23)cc1 | – | – | – | – | – | – | – | – | – | – | – | – | – | 0.4 µM | – | –
FC(F)(F)c1cc(Nc2cc(Cl)cc(Cl)c2)n2nc(C(F)(F)F)nc2n1 | – | – | – | – | – | – | – | – | – | – | – | – | – | 12.3 µM | – | –
